Bioassay records (PubChem)
Only some compounds are listed: those with a hit (about 1.5% of all), similar ones and a draw of the others.
NR2E3 ag-1 – activates human photoreceptor nuclear receptor NR2E3. Q9Y5X4. actives 0.12% (n = 320,000). GST-NR2E3/biotin-RetCOR TR-FRET, 1536-well. inhibition of corepressor binding, % at 4.78 µM;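 active means percent inhibition above the cutoff of mean plus 3 SD of all tested compounds, set per screening campaign, cut at about 20% in these data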;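 further: 0% = DMSO wells and 100% = biotin wells as full block of FRET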
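System: GST-tagged NR2E3 plus biotinylated RetCOR corepressor; Buffer or medium: pH 7.5 Tris-based buffer; Probe or stimulus: RetCOR corepressor, biotinylated, 7 nM; Doses: compound at 4.8 µM, single dose; Schedule: 5 h incubation at 4 °C; Technique: time-resolved FRET; Evaluation: percent inhibition of TR-FRET ratio; Replication: one well per compound, singlicate testing.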
NR1D1 modulator – modulators of human Rev-erb alpha DNA binding; P20393; Rev-erbα–FITC-DNA binding, fluorescence polarization, 90 min; activity, % at 10 µM; actives 0.79% (n = 370,000); AID 1259318;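 active means activity above about 14%, limit read from the data; passing the limit was not always enough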;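 further: 0% = DMSO wells with 35 nM protein and 100% = DMSO wells with 750 nM protein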
Target sequence (P20393 whole entry, looked up): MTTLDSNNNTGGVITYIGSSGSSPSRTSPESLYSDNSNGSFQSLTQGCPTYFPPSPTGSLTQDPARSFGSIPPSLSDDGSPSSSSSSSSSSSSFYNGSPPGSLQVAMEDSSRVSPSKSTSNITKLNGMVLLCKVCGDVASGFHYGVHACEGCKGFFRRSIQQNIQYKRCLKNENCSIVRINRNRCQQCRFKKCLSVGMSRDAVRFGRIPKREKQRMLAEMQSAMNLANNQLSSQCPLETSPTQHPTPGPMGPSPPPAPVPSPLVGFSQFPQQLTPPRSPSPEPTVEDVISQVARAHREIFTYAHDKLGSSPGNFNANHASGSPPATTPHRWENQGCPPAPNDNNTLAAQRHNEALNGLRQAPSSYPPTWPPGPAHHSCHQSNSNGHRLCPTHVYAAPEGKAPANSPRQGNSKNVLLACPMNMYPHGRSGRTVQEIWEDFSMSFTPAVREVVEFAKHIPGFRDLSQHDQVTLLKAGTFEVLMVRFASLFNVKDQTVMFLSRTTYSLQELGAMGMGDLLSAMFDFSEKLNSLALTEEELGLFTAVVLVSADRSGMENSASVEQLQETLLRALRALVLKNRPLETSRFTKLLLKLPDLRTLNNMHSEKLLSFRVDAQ
NR2E3 ag-2 – agonists of human NR2E3 nuclear receptor | actives 0.35% (n = 360,000) | CHO-S Gal4-NCOR/VP16-NR2E3 two-hybrid, luciferase | inhibition of corepressor binding, % at 3.98 µM | AID 602229;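 active means inhibition above the mean of all tested compounds plus 3 SD, cut at about 70% in these data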;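 further: 0% = DMSO with NR2E3 transfected cells and 100% = cells lacking NR2E3 construct; higher means lower luciferase signal from less NR2E3 corepressor binding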
PG9 Ab binder – binds the HIV-1 gp120 antibody PG9. inhibition, % at 6.7 µM. actives 0.43% (n = 360,000). AID 624416. TR-FRET gp120-PG9 antibody binding; in the data active means inhibition above about 8.5%
NR2E3 ag conf – NR2E3 agonism confirmed in two-hybrid assay | shares compounds with NR2E3 ag-2 | CHO-S mammalian two-hybrid NR2E3-NCOR, luciferase luminescence | inhibition, % at 3.98 µM | actives 51% (n = 2,300);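 active means average inhibition above a cutoff equal to the mean inhibition of all tested compounds plus one SD, cut at about 70% in these data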;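 further: 0% = DMSO in NR2E3 cells and 100% = DMSO in cells lacking NR2E3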
VP16 counter – reduces GAL4-VP16 reporter signal in NR2E3 counterscreen | shares compounds with NR2E3 ag-2 | inhibition, % at 3.98 µM | CHO-S GAL4-VP16 luciferase reporter, luminescence | actives 29% (n = 2,300);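 active means mean inhibition above a cutoff equal to the average over all tested compounds plus one standard deviation, cut at about 70% in these data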;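 further: luciferase from a UAS reporter driven by GAL4-VP16 transactivation; 0% = DMSO with VP16-transfected cells and 100% = DMSO with cells lacking VP16; higher means less reporter light so more repression of VP16 activity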
An asterisk follows results filed as active; nt = not tested or not shown.

SMILES	NR2E3 ag-1	NR1D1 modulator	NR2E3 ag-2	PG9 Ab binder	NR2E3 ag conf	VP16 counter
Cc1nn(-c2nc3ccccc3[nH]2)c(=O)c2ccccc12	3	-2	53	2	65	25
C=CCN1C(=O)[C@H](CC(=O)NCc2cccs2)[C@@]2(C(=O)OCC)CCCC=C12	nt	-4	nt	nt	nt	nt
Cc1ccc(S(=O)(=O)NCc2ccccc2)cc1C(=O)NCCc1ccc(S(N)(=O)=O)cc1	5	-1	58	0	4	1
O=P(O)(O)C(O)(Cc1cnc2ccccn12)P(=O)(O)O	nt	2	nt	nt	nt	nt
COc1ccc(S(=O)(=O)N2CCCCCC2)cc1C(=O)Nc1cc(C)ccn1	3	2	1	2	nt	nt
Fc1ccccc1CNc1ncnc2sccc12	1	1	100*	0	88*	71*
COCCCNC(=O)C[C@H]1C[C@@]2(C(=O)OC)C(=C[C@H](C3CCCC3)O[C@@H]2C)N(CCc2ccc(OC)c(OC)c2)C1=O	nt	1	nt	nt	nt	nt
CCc1ccc(CN(C)C(=O)c2cc(COc3ccc(-n4cncn4)cc3)on2)cc1	2	-4	80*	1	43	44
Oc1ccc(Oc2ccccc2F)c2cccnc12	nt	6	nt	nt	nt	nt
Cc1ccc(OCc2cc(C(=O)N(C)Cc3cnn(-c4ccccc4C)c3)no2)cn1	1	-4	80*	0	56	49
COc1ccc(OC)c(S(=O)(=O)Nc2ccc(Oc3ccccc3)cc2)c1	3	-1	65	-2	80*	57
C=CCOc1ccccc1CNc1ccc2c(c1)OCCO2	-3	nt	49	nt	49	-8
CC[C@H](CO)Nc1nc(Nc2cccc(Cl)c2)c2ncn(C(C)C)c2n1	3	1	92*	0	74*	66
COc1ccc(NS(=O)(=O)c2cccc(C(=O)OCC(=O)N3CCN(c4ccc(OC)cc4)CC3)c2)cc1	2	-3	63	-1	28	50
Cc1csc2c(N3CCN(C(=S)Nc4ccc(C(F)(F)F)cc4)CC3)ncnc12	-2	0	92*	1	96*	87*
COc1ccc(Cl)cc1Cn1c(C)c(C(=O)NCc2cccc(Cl)c2)sc1=O	nt	-8	76*	-3	75*	4
CC(C)CC(O)(CC(C)C)c1cn(C(=O)N(c2ccccc2)c2ccccc2)nn1	nt	0	nt	nt	nt	nt
CCS(=O)(=O)N1CCC(C(=O)NCc2ccccn2)CC1	1	0	-1	-1	nt	nt
CCN(CC)c1nc2ccccc2nc1C(C#N)C(=O)NCCCOC (stereo not given)	0	-3	3	-1	nt	nt
C=CCSc1nc2ccccc2n1C(=O)/C=C/c1cc(OC)c(OC)c(OC)c1	1	-2	57	0	69	-1
COc1cc2ncnc(NCc3ccccc3C)c2cc1OC	2	-3	-4	-1	nt	nt
O=C(Nc1ccc(-n2ccc(C(F)(F)F)n2)cc1)Nc1cccc(Cl)c1	-1	4	82*	0	99*	75*
Cc1cc(C(=O)COC(=O)c2cc(O)c3ccccc3c2O)c(C)n1CC1CCCO1 (stereo not given)	nt	nt	21	nt	nt	nt
CCOC(=O)[C@]12CCCCC/C=C\1N(CCc1ccc(Cl)cc1)C(=O)[C@H]2CC(=O)N1CCCC1	nt	-5	nt	nt	nt	nt
C=CCNCc1ccc(OC)cc1OC	nt	1	nt	nt	nt	nt
SMILES	NR2E3 ag-1	NR1D1 modulator	NR2E3 ag-2	PG9 Ab binder	NR2E3 ag conf	VP16 counter
CCOc1cc(CNCCc2ccc(S(N)(=O)=O)cc2)ccc1OCc1ccc(Cl)cc1	-5	-4	52	0	44	30
COc1ccc(CCNc2ncnc3sccc23)cc1OC	-4	2	90*	0	98*	90*
CCn1c(=O)cc(SCC(=O)Nc2ccc(C)cn2)c2ccccc21	-5	-3	74*	23*	95*	17
CCc1ccccc1Nc1nn2c(=O)c3ccc(C(=O)NCc4ccccn4)cc3nc2s1	2	10	71*	2	76*	34
O=C(NCc1ccc(F)c(F)c1)c1cccc2c(-c3cccnc3)coc12	nt	8	6	0	nt	nt
CCN(CC)c1ccc(/C=C/c2ccc3ccc(OC)cc3[n+]2CC)cc1	-6	-2	64	-34	98*	77*
COC(=O)c1sc(NC(=O)c2cc(-c3ccccc3)nc3ccccc23)c(C#N)c1C	-1	3	49	0	54	63
CCc1[nH]nc(C(=O)N2CCCC(C(=O)c3cccc(C(F)(F)F)c3)C2)c1C (stereo not given)	-4	-5	49	-3	20	31
COc1ccc(S(=O)(=O)/N=C2/C=CC(=O)C(C)=C2C)cc1	-1	nt	-19	nt	nt	nt
Cc1c(C#N)c2ncn(CCCN(C)C)c(=O)c2n1-c1ccccc1	2	1	90*	0	-9	-10
CCOc1ccc(C2C(C#N)=C(N)SC(N)=C2C#N)c(OCC)c1	6	-3	2	1	nt	nt
Cn1c(=O)c2c(nc(NCc3ccco3)n2C/C=C/c2ccccc2)n(C)c1=O	-1	-2	51	2	88*	71
CCC(=O)N1CCc2cc(Br)c(S(=O)(=O)N3CCCC(C(=O)NC(C)(C)C)C3)cc21 (stereo not given)	nt	12	nt	nt	nt	nt
O=C(OC12CCCN(C1)/C(=C/c1ccc(Cl)cc1)C2)c1ccccc1 (stereo not given)	nt	9	nt	nt	nt	nt
Cc1csc(SCC(=O)c2cc(C)n(Cc3cccs3)c2C)n1	1	0	61	2	53	1
CN(CC(=O)Nc1cccc(F)c1)C(=O)c1cc(S(=O)(=O)N2CCN(c3ccccc3)CC2)ccc1Cl	2	1	54	-1	37	44
CCCCCN1CCCCC(NC(=O)c2ccc(C)cc2)C1=O (stereo not given)	nt	-10	nt	nt	nt	nt
O=C(CCCN1C(=O)S/C(=C\C=C\c2ccccc2)C1=O)Nc1ccc(C(=O)O)cc1	1	-9	54	-1	8	58
Cc1cc(C)nc(-n2nc(C)cc2Nc2ccccc2)n1	-3	-2	111*	1	12	6
C[C@@H]1[C@H](O)[C@@H](C)/C=C/C=C/C=C/C=C/C=C/C=C/C=C/[C@H](OC2O[C@H](C)[C@@H](O)[C@H](N)[C@@H]2O)C[C@@H]2O[C@](O)(C[C@@H](O)C[C@@H](O)[C@H](O)CC[C@@H](O)C[C@@H](O)CC(=O)O[C@H]1C)C[C@H](O)[C@H]2C(=O)O (stereo not given in full)	nt	-2	nt	nt	nt	nt
COCCCNC(=O)C[C@H]1C[C@@]2(C(=O)OC)C(=C[C@H](COCc3ccccc3)O[C@@H]2C)N(Cc2ccccc2)C1=O	nt	3	nt	nt	nt	nt
Cc1nn(C)c(C)c1CN(Cc1nc(CCC(C)C)no1)C(C)C	1	-2	86*	0	99*	87*
Fc1ccccc1-c1n[nH]c(=S)n1N=Cc1ccc(OCc2ccccc2)cc1	nt	-7	nt	nt	nt	nt
O=c1c2ccccc2n(Cc2ccccc2)n1[C@@H](Cc1ccccc1)Cn1cc(-c2ccc(-c3ccccc3)cc2)nn1	nt	-3	nt	nt	nt	nt
Cc1cc(N2CCN(c3nc4ccccc4s3)CC2)n2ncnc2n1	1	4	73*	0	94*	76*
O=C(C(=O)N1CCC(CNS(=O)(=O)c2cc(C(F)(F)F)cc(C(F)(F)F)c2)CC1)c1cc2ccccc2o1	nt	14	nt	1	nt	nt
